From PubChem
In the library only some 4.9% were active in any assay of this set; here they are far more common.
APP 5'UTR act – APP 5'UTR luciferase reporter activation. activation, % at 2 µM. SH-SY5Y APP 5'UTR luciferase reporter, luminescence; zero percent = DMSO vehicle wells. 1% of 190,000 active. AID 1276;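 active = activation above a set limit, based on mean plus 3 SD of controls, cut at about 140% in these data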
STAT3 inh-1 – reduces IL-6 driven STAT3 reporter signal; U3A cells, IL-6 STAT3-luciferase reporter, luminescence; host cell line lacks STAT1; inhibition, % at 5.5 µM; 0.89% of 190,000 active;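 active = inhibition above the mean inhibition across all screened compounds plus 3 SD, cut at about 44% in these data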;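 note: 0% = DMSO only wells and 100% = 100 µM nifuroxazide control wells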
NF-kB expr up – compounds increasing NF-kB expression in human neuronal cells. NF-kB reporter expression; hits give high values. fold change at 12.5 µM. 1.6% of 190,000 active. AID 1239; in the data active = fold change above about 3.3
STAT1 inh – inhibitors of IFN-gamma induced STAT1 signaling; inhibition, % at 5.5 µM; 0.35% of 200,000 active; NIH 3T3 STAT1-luciferase reporter, luminescence;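 active = inhibition above a set limit, the mean inhibition across all tested compounds plus 3 SD, cut at about 34% in these data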;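 note: 0% = IFN-gamma with DMSO and 100% = IFN-gamma with 300 µM nifuroxazide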
STAT1 act – increases IFN-gamma driven STAT1 reporter signal; NIH 3T3 STAT1-luciferase reporter, luminescence; 100% = IFN-gamma alone, no compound; activation (% of control), % at 5.5 µM; 2.6% of 200,000 active;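 active = activation above the screen-wide mean activation plus 3 SD, cut at about 130% in these data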;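 note: raw ratio to IFN-gamma control signal so 100% means no change and 0% no light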
STAT3 activator – activators of IL-6 induced STAT3 signaling. U3A cells, IL-6 STAT3-luciferase reporter, luminescence; 100% = signal with IL-6 EC80 alone. activation (% of control), % at 5.6 µM. 0.91% of 190,000 active. AID 871;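 active = activation above the screen-wide mean of compound activation plus 3 SD, cut at about 130% in these data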;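 note: 0% = background luminescence of wells with medium and substrate only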
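Material: STAT3-luciferase reporter U3A cells. Controls: IL-6-treated wells, 100% activation. Read-out: % activation versus median of IL-6-stimulated wells. Probe or stimulus: IL-6 stimulus at 33 ng/mL final. Timing: compound 1 h, then IL-6 6 h at 37 °C. Signal: reporter luminescence signal.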
STAT3 inh-2 – confirmation of STAT3 signaling inhibitors | U3A cells, IL-6 STAT3 luciferase reporter, luminescence; cell line lacks STAT1 | inhibition, % at 5.7 µM | shares compounds with STAT3 inh-1 | 45% of 1,200 active;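 active = inhibition above the hit cutoff computed for the primary STAT3 screen, cut at about 44% in these data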;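 note: 0% = IL-6 plus DMSO and 100% = IL-6 plus nifuroxazide control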
NFkB inh 2 – NF-kappaB inhibition in STAT3 inhibitor counter-screen. HEK293T NF-kB luciferase reporter, TNF-alpha induced. inhibition, % at 5.7 µM. 36% of 1,200 active. shares compounds with STAT3 inh-1;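 active = inhibition above the mean of solvent-only control wells plus 3 SD, cutoff set per campaign, cut at about 13% in these data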;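 note: 0% = TNF-alpha with DMSO and 100% = TNF-alpha with MG high control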
STAT1 inh 2 – counter-screen for STAT3 inhibitors: STAT1 inhibition; shares compounds with STAT3 inh-1; NIH 3T3 STAT1-luciferase reporter, IFN-gamma induced, luminescence; inhibition, % at 5.7 µM; 27% of 1,200 active;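 active = inhibition above the mean plus 3 SD of solvent-only control wells, limit set per screening run, cut at about 16% in these data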;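 note: 0% = DMSO with IFN-gamma and 100% = nifuroxazide control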
Starred values were filed as active, the others as inactive; / = no result given.

SMILES	APP 5'UTR act	STAT3 inh-1	NF-kB expr up	STAT1 inh	STAT1 act	STAT3 activator	STAT3 inh-2	NFkB inh 2	STAT1 inh 2
Cc1cc(Cl)n2c(nc3cc(F)c(F)cc32)c1C#N	-88	-17	0.11	-36	131*	123	/	/	/
O=C(Cc1ccc(F)cc1)N/N=C/c1ccncc1	-22	1	1.2	3	98	102	/	/	/
c1c2c(cc3sc(N4CCCCC4)nc13)OCO2	206*	62*	3.8*	11	90	53	34	-1	-56
CC1=C/C(=N\Nc2ccccc2[N+](=O)[O-])CC(C)(C)C1	10	-8	1.5	-1	101	107	/	/	/
CC1(C)Oc2ccc3ccc(=O)oc3c2/C(=C/NC2CCCCC2)C1=O	4	8	1.2	1	99	94	/	/	/
O=c1c2ccccc2cnn1-c1ccc(Cl)nn1	8	16	1.4	-14	111	88	/	/	/
COc1cccc(COc2cc3ccccc3nc2C)c1	17	80*	1.1	15	86	39	76*	21*	8
Cc1c(Cl)sn(-c2ccc(Cl)cc2)c1=O	-92	7	0.14	-21	117	100	/	/	/
CC(=O)Oc1ccc(Cl)cc1/C=C/c1cc(OC(C)=O)c2ccccc2n1	-1	-27	1.1	2	100	119	/	/	/
Cc1cc2ncc(-c3ncc(C(F)(F)F)cc3Cl)cn2n1	138*	64*	0.91	28	75	51	42	5	-39
O=C(NC(=S)Nc1ccc(Br)cn1)c1cccs1	195*	-84	4*	-112	204*	168*	/	/	/
Sc1oc(-c2ccccc2)cc1C=Nc1ccccc1	30	-10	3	-37	134*	109	/	/	/
CCc1ccc(CN2CCN(C(=O)c3cccc(OC)c3OC)CC2)cc1	-10	60*	1.1	4	87	53	41	10	6
CCCCn1c(-c2ccccc2)cnc1SCC(=O)NCCc1ccc(OC)c(OC)c1	/	-9	1.1	-38	134*	112	/	/	/
Cc1cccc(C)c1OCC(O)CN1CCC(CN2C(=O)c3cccc4cccc(c34)C2=O)CC1 (centres undefined)	-26	17	0.52	-2	102	91	/	/	/
CC(C)Nc1ncnc2c1cnn2-c1ccc(Cl)cc1	155*	55*	1.1	5	93	55	16	-31	-186
Cc1ccc(S(=O)(=O)N2CCCC2C(=O)NC2=NCCS2)cc1 (centres undefined)	-7	9	1.1	-4	104	96	/	/	/
O=C(N/N=C/C1C(c2ccccc2)C1(Cl)Cl)c1cccc(Br)c1 (centres undefined)	19	4	0.89	-5	104	103	/	/	/
COCc1cc(CN2CCCC2)c(O)c2ncccc12	-20	12	0.67	9	92	96	/	/	/
CN(c1ccc(C(=O)Nc2ccc(S(=O)(=O)N3CCCC3)cc2)cc1)S(C)(=O)=O	-3	58*	0.91	-3	101	54	43	6	-1
O=C(Cn1cnnn1)Nc1ccccc1Cc1ccccc1	8	6	0.99	5	95	98	/	/	/
Cc1c(C#N)c(NC(=O)CCl)n(Cc2cccs2)c1C	23	32	0.23	26	76	76	/	/	/
COc1ccccc1-c1nnc(NC(=O)CSc2nncn2C)s1	10	36	2	11	90	75	/	/	/
Cc1oc(-c2ccc3c(c2)OCCO3)cc1C(=O)NC(Cc1ccccc1)C(=O)O (centres undefined)	28	5	/	2	97	100	/	/	/
CCN(CC)C(=O)C1CCN(S(=O)(=O)c2ccc3oc4ccccc4c3c2)CC1	2	45*	1.1	13	88	68	33	5	11
SMILES	APP 5'UTR act	STAT3 inh-1	NF-kB expr up	STAT1 inh	STAT1 act	STAT3 activator	STAT3 inh-2	NFkB inh 2	STAT1 inh 2
O=C(Nc1nonc1NC(=O)c1cccs1)c1cccs1	-18	44*	0.93	11	91	66	47*	13*	7
NS(=O)(=O)c1ccc(CCNC(=O)CSc2nc3ccccc3c(=O)n2CCC(=O)N2CCCCC2)cc1	2	-6	2.4	2	96	108	/	/	/
O=C(NCc1cccc(Cl)c1)c1cc(COc2ccc3ncccc3c2)on1	-3	45*	0.9	28	73	64	62*	15*	21*
O=C(c1cc(COc2c(F)cccc2F)on1)N1CCC(c2ccccc2Cl)C1 (centres undefined)	22	-7	1.9	-25	120	112	/	/	/
CN1/C(=C\C(=O)C[n+]2ccc3ccccc3c2)C(C)(C)c2ccccc21	20	73*	0.79	6	95	41	74*	1	3
COCCn1c(C)cc(C(=O)CSc2nnc3ccccn23)c1C	/	74*	0.67	31	72	43	21	0	-32
Cc1cc2c(cc1C)CSC(c1c(O)ccc3ccccc13)SC2	21	7	1.1	-3	103	101	/	/	/
O=C(Nc1ccc(N2CCN(C(=O)c3ccccc3)CC2)cc1)c1cc2ccccc2o1	-20	63*	0.74	0	100	50	59*	14*	-5
CC(C)Cn1c(N)c(C(=O)COC(=O)CCc2nc3ccccc3s2)c(=O)n(C)c1=O	-8	70*	0.82	25	76	41	74*	8	16
COc1ccc(NC(NC(=O)c2ccc(OC)cc2)C(Cl)(Cl)Cl)cc1 (centres undefined)	-9	50*	0.95	20	82	66	27	0	11
CC(CC(=O)N1CCc2ccccc21)c1ccccc1 (centres undefined)	/	10	1.4	-8	106	92	/	/	/
CCc1ccc(NC(=O)c2cc(C(C)C)on2)cc1	137*	48*	8*	-23	121	65	9	-36	-105
O=C(NCc1ccccn1)[C@H]1C[C@@H]1[C@H](NP(=O)(c1ccccc1)c1ccccc1)c1ccccc1	1	-4	0.98	-6	105	101	/	/	/
CN=c1scc(-c2ccc([N+](=O)[O-])cc2)n1/N=C/c1ccco1	196*	30	1.5	-21	119	80	/	/	/
O=C(Cc1ccccc1)Nc1nc(-c2cccs2)cs1	14	10	1.2	-3	103	94	/	/	/
COc1ccc2cc(-c3cc(C(=O)OCC(=O)NC4CCS(=O)(=O)C4)c4ccccc4n3)ccc2c1 (centres undefined)	40	62*	2.4	-18	116	47	41	1	-17
CC1(C)CNc2cc([N+](=O)[O-])ccc2S1	-26	5	1.6	-10	109	99	/	/	/
